From EPA's CvTdb concentration-time database

Experiments:
Mouse [1] = experiment: concentration in plasma after dosing; details: 2 h; dosed: 2-Hydroxy-4-methoxybenzophenone; 500 mg/kg; oral; Female; B6C3F1
Rat [2] = experiment: concentration in plasma after dosing; details: 6 h; dosed: 2-Hydroxy-4-methoxybenzophenone; 500 mg/kg; oral; Male; F344
Rat [3] = experiment: concentration in plasma after dosing; details: dosed: 2-Hydroxy-4-methoxybenzophenone, 8 mg/kg, iv, Male, F344
Rat [4] = experiment: concentration in plasma after dosing; details: dosed: 2-Hydroxy-4-methoxybenzophenone, 500 mg/kg, oral, Female, F344
Rat [5] = experiment: concentration in plasma after dosing; details: dosed: 2-Hydroxy-4-methoxybenzophenone, 100 mg/kg, oral, Female, F344
Mouse [6] = experiment: concentration in plasma after dosing; details: 0.25 h; dosed: 2-Hydroxy-4-methoxybenzophenone; 50 mg/kg; iv; Male; B6C3F1
Rat [7] = experiment: concentration in plasma after dosing; details: dosed: Nitrite, 40 mg/kg, oral, Female, F344
Rat [8] = experiment: concentration in plasma after dosing; details: dosed: Nitrite, 80 mg/kg, oral, Female, F344
Rat [9] = experiment: concentration in plasma after dosing; details: 0.5 h; dosed: Nitrite; 80 mg/kg; oral; Female; F344
Rat [10] = experiment: concentration in liver after dosing; details: 6 h; dosed: Fluorotelomer alcohol 8+2; 80 mg/kg; oral; Female; Harlan Sprague Dawley
Rat [11] = experiment: concentration in liver after dosing; details: 3 h; dosed: Fluorotelomer alcohol 8+2; 24 mg/kg; oral; Male; Harlan Sprague Dawley
Rat [12] = experiment: concentration in plasma after dosing; details: 5 min; dosed: 678-39-7; 12 mg/kg; iv; Male; F344
Rat [13] = experiment: concentration in plasma after dosing; details: dosed: 678-39-7, 40 mg/kg, iv, Male, F344
Rat [14] = experiment: concentration in liver after dosing; details: 3 h; dosed: Fluorotelomer alcohol 8+2; 80 mg/kg; oral; Female; Harlan Sprague Dawley
Rat [15] = experiment: concentration in kidney after dosing; details: 192 h; dosed: Perfluorooctanoic acid; 12 mg/kg; oral; Male; Harlan Sprague Dawley
Rat [16] = experiment: concentration in kidney after dosing; details: 6 h; dosed: Fluorotelomer alcohol 8+2; 80 mg/kg; oral; Female; Harlan Sprague Dawley
Rat [17] = experiment: concentration in liver after dosing; details: 12 h; dosed: Fluorotelomer alcohol 8+2; 80 mg/kg; oral; Female; Harlan Sprague Dawley
Rat [18] = experiment: concentration in kidney after dosing; details: 12 h; dosed: Fluorotelomer alcohol 8+2; 24 mg/kg; oral; Male; Harlan Sprague Dawley
Rat [19] = experiment: concentration in liver after dosing; details: 24 h; dosed: Perfluorooctanoic acid; 12 mg/kg; oral; Male; Harlan Sprague Dawley
Rat [20] = experiment: concentration in liver after dosing; details: 6 h; dosed: Fluorotelomer alcohol 8+2; 80 mg/kg; oral; Female; Harlan Sprague Dawley; remark: listed apart in the source
Rat [21] = experiment: concentration in kidney after dosing; details: 6 h; dosed: Perfluorooctanoic acid; 80 mg/kg; oral; Female; Harlan Sprague Dawley
Rat [22] = experiment: concentration in liver after dosing; details: 3 h; dosed: Fluorotelomer alcohol 8+2; 80 mg/kg; oral; Female; Harlan Sprague Dawley; remark: listed apart in the source
Rat [23] = experiment: concentration in plasma after dosing; details: dosed: Potassium Perfluorobutane Sulfonate, 4 mg/kg, iv, Male, F344
Rat [24] = experiment: concentration in liver after dosing; details: 12 h; dosed: Potassium Perfluorobutane Sulfonate; 20 mg/kg; oral; Male; Harlan Sprague Dawley
Rat [25] = experiment: concentration in plasma after dosing; details: 1.5 h; dosed: Potassium Perfluorobutane Sulfonate; 4 mg/kg; iv; Male; F344
Rat [26] = experiment: concentration in liver after dosing; details: 0.5 h; dosed: Potassium Perfluorobutane Sulfonate; 20 mg/kg; oral; Male; Harlan Sprague Dawley
Rat [27] = experiment: concentration in plasma after dosing; details: dosed: Potassium Perfluorobutane Sulfonate, 4 mg/kg, iv, Male, F344; remark: listed apart in the source
rat [28] = details: dosed: benzo[a]pyrene, 1 mg/kg, iv, male, Sprague Dawley
rat [29] = experiment: concentration in blood after dosing; negative times count back from the end of exposure; details: dosed: methanol, inhalation, duration: 6 hr, male
human = experiment: concentration in expired air after dosing; details: dosed: methyl tert-butyl ether, 15 mg, oral, male
Method in brief: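 Data points giving concentration or amount against time came from published in vivo toxicokinetic studies and from two structured collections. PubMed searching, classifier screening and manual review located the studies. Most points were digitised from plot screenshots using WebPlotDigitizer, the rest were copied from tables, and all keep their reported units.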

COc1ccc(C(=O)c2ccccc2)c(O)c1 [2-Hydroxy-4-methoxybenzophenone]
Details	concentration in plasma [ng/mL]
Mouse [1]	4310
Mouse [6]	7110
Rat [2]	189

concentration in plasma [ng/mL]
Details	Rat [3]	Rat [4]	Rat [5]
3 h	–	–	13.6
10 h	6.58	27.5	–
10 min	3950	52.4	27.8

O=N[O-] [Nitrite]
concentration in plasma [ng/mL]
Details	1 h	2 h	5 min	8 h
Rat [7]	4300	1800	–	–
Rat [8]	–	–	6900	1800

Details	concentration in plasma [ng/mL]
Rat [9]	69300

O=C(O)C(F)(F)C(F)(F)C(F)(F)C(F)(F)C(F)(F)C(F)(F)C(F)(F)F [Perfluorooctanoic acid]
Details	concentration in kidney [ng/g]	concentration in liver [ng/g]	concentration in plasma [ng/mL]
Rat [10]	–	1430	–
Rat [11]	–	1440	–
Rat [12]	–	–	35.2
Rat [14]	–	2300	–
Rat [15]	14100	–	–
Rat [16]	1730	–	–
Rat [17]	–	498	–
Rat [18]	581	–	–
Rat [19]	–	60800	–
Rat [20]	–	1600	–
Rat [21]	175000	–	–
Rat [22]	–	2170	–

Rat [13]
Details	concentration in plasma [ng/mL]
0.5 h	219000
3 h	1660
12 h	28000

O=S(=O)([O-])C(F)(F)C(F)(F)C(F)(F)C(F)(F)F.[K+] [Potassium Perfluorobutane Sulfonate]
concentration in plasma [ng/mL]
Details	Rat [23]	Rat [27]
3 h	12800	429
5 min	32200	27500

Details	concentration in liver [ng/g]	concentration in plasma [ng/mL]
Rat [24]	10100	–
Rat [25]	–	1740
Rat [26]	62000	–

c1ccc2c(c1)cc1ccc3cccc4ccc2c1c34 [benzo[a]pyrene]
rat [28]
Details	amount in bile after dosing [ng]
1.003 h	7.16
3.009 h	20.1
5.994 h	22.9
24 h	26.4

CO [methanol]
rat [29]
Details	concentration in blood [ng/mL]
-206 s, 2000 ppm, Fischer-344, during exposure	80600
-5.613 h, 2000 ppm, Fischer-344, during exposure	18900
-5.151 h, 2000 ppm, Fischer-344, during exposure	24300
-3.08 h, 2000 ppm, Fischer-344, during exposure	59900
0.4288 h, 200 ppm, CDF(F344)/CrlBR	2410
0.9278 h, 200 ppm, CDF(F344)/CrlBR	2010
1.006 h, 2000 ppm, Fischer-344	83800
1.926 h, 200 ppm, CDF(F344)/CrlBR	1400
2.976 h, 2000 ppm, Fischer-344	53300
2.996 h, 200 ppm, CDF(F344)/CrlBR	1200
4.511 h, 200 ppm, CDF(F344)/CrlBR	1510
5.974 h, 2000 ppm, Fischer-344	16700
8.995 h, 2000 ppm, Fischer-344	702
11.92 h, 2000 ppm, Fischer-344	702

rat [29], 200 ppm, CDF(F344)/CrlBR, during exposure
Details	concentration in blood [ng/mL]
-5.615 h	1400
-5.115 h	4520
-3.047 h	3110
-0.07 h	3510

CC(C)(C)O [tert-butyl alcohol]
human
Details	concentration in expired air [nM]
0.163 h	1.334
0.3286 h	2.062
0.5019 h	2.062
0.6649 h	2.197
0.8305 h	1.982
0.9909 h	1.774
1.501 h	1.665
1.995 h	1.562
2.994 h	1.49
3.99 h	1.323
4.991 h	1.366
5.99 h	1.242
